Assay outcomes (PubChem)
Rows were chosen to be rich in hits. Some 2.1% of all compounds tested hit in one or more screens of this group.
APJ ag – activates the human apelin receptor APJ; AID 2520; 330,000 compounds, 0.11% hits; P35414; CHO-K1 APJ PathHunter beta-arrestin, luminescence; 0% DMSO wells, 100% apelin; activation, % at 20 µM;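 active means activation more than six SD over the plate average, tested at 20 µM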
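Assay system: engineered CHO-K1 APJ arrestin reporter cells; Amount: 1000 CHO-K1 reporter cells seeded per well; Dosing: one dose, 20 µM compound, 1% DMSO; Times: compound stimulation 90 min at 25 °C, detection 60 min; Measured by: luminescent beta-gal fragment complementation, chemiluminescent substrate; Read-out: APJ–arrestin association signal; Controls: DMSO vs Apelin-13 10 nM.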
CCR6 antagonist – CCR6 (human) receptor antagonism. P51684. CHO-K1 CCR6 PathHunter beta-arrestin, luminescence, CCL20-stimulated. inhibition, % at 20 µM. 340,000 compounds, 0.49% hits;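 active means compounds whose inhibition of the agonist-driven luminescence signal at 20 µM reaches about 50%, limit read from the data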;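 further: cells stimulated with CCL20 at 14 nM final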
Target sequence (P51684 whole entry, looked up): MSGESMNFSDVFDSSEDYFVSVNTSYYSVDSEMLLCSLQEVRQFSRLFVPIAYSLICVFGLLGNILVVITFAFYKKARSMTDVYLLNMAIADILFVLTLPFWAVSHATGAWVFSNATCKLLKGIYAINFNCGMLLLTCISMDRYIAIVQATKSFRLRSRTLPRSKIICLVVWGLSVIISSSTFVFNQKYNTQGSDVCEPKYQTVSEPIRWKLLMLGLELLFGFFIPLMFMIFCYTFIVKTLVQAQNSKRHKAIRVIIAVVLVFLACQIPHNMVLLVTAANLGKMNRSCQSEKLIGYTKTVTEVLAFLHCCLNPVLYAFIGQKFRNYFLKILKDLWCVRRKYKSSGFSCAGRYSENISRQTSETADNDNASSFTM
EBI2 antag – antagonists of human EBI2 receptor. P32249. EBI2 beta-arrestin recruitment, luminescence, 7a,25-OHC stimulated. inhibition, % at 5 µM. 360,000 compounds, 0.81% hits. AID 651636; in the data active means inhibition above about 38%;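 further: enzyme fragment complementation signal reports receptor beta-arrestin coupling in cells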
m5-HT2A agonist – activates the mouse 5-HT2A serotonin receptor; P35363; activation, % at 7.6 µM; CHO-K1 mHTR2A beta-arrestin complementation, luminescence; percent of 30 µM serotonin response; 360,000 compounds, 0.66% hits;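 active means activation above a run cutoff, the mean activation of all tested compounds plus 3 SD, cut at about 14% in these data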
CXCR6 inh – inhibitors of human CXCR6 receptor | CHO-K1 PathHunter CXCR6 beta-arrestin, luminescence | 360,000 compounds, 0.36% hits | inhibition, % at 20 µM | AID 602244; in the data active means inhibition above about 34%, passing the limit was not always enough;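 further: antagonist mode with CXCL16 agonist at 10 nM final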
APJ antag – APJ receptor antagonism; P35414; CHO-K1 APJ beta-arrestin complementation, luminescence; inhibition, % at 20 µM; 330,000 compounds, 0.32% hits;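 active means inhibition above about 40% at 20 µM, limit read from the data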;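 further: cells challenged with 10 nM apelin-13 agonist together with compound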
EBI2 conf – confirmation of human EBI2 receptor antagonists | shares compounds with EBI2 antag | inhibition, % at 5 µM | 2,400 compounds, 29% hits | AID 651997 | EBI2 beta-arrestin luminescence, 7a,25-OHC antagonism;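 active means inhibition of at least 50%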
EBI2 ag – activates EBI2, counter-screen for EBI2 antagonists | shares compounds with EBI2 antag | EBI2-expressing cells, agonist mode, luminescence, 60 min; 0% vehicle, 100% 7α,25-dihydroxycholesterol control | activation, % at 5 µM | 2,400 tested, under 10 active;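 active means activation of at least 50%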
bGal cs – inhibits E. coli beta-galactosidase, counter-screen for EBI2 antagonists | purified beta-galactosidase, luminescent Galacton Star, 15 min | inhibition, % at 5 µM | shares compounds with EBI2 antag | 2,400 compounds, 1% hits;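 active means replicate-average signal at least 3 plate SD below neutral wells, shown as high inhibition, flagging enzyme-inhibiting false positives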;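 further: higher means stronger loss of beta-gal luminescence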
A number is an active result; n = inactive; x = not tested or not shown.

SMILES	APJ ag	CCR6 antagonist	EBI2 antag	m5-HT2A agonist	CXCR6 inh	APJ antag	EBI2 conf	EBI2 ag	bGal cs
Cc1cc([N+](=O)[O-])cc2ncccc12	n	n	n	n	n	n	x	x	x
COc1ccc(-n2c(Cc3cccn3C)nnc2SCC(=O)NCc2ccccc2Cl)cc1	n	n	56.0	n	n	n	n	n	n
CCCCCCSc1ccc(-c2nc3ccc(C)cn3c2NCCCC)cc1OC	x	x	63	n	n	x	63	n	n
O=C(Nc1ccc(O)cc1)c1ccc2c(c1)C(=O)N(Cc1ccccc1)C2=O	n	n	56.8	n	n	n	n	n	n
C[N+](C)(C)CCCC(=O)c1ccc2c(c1)OCO2	n	n	n	n	n	n	x	x	x
O=C(Nc1cccc(S(=O)(=O)N2CCCCCC2)c1)C1CCN(C(=O)c2ccc(Cl)cc2)CC1	n	n	52	n	n	n	n	n	n
O=C(NCc1ccc2c(c1)OCO2)c1cc([N+](=O)[O-])ccc1N1CCCCC1	n	n	83	n	n	n	62	n	n
CSc1ccc(C(=O)C2CCCN(C(=O)c3ccsc3)C2)cc1 (configuration not stated)	n	n	n	n	n	n	x	x	x
Cc1nc(N2CCN(C(=O)COc3ccccc3)CC2)c2c(C)c(C)sc2n1	n	n	51	n	n	n	n	n	n
O=C(c1ccccc1F)N1CCN(c2ccccn2)CC1	n	n	n	n	n	n	x	x	x
Cc1ccc(-c2nnc(SCC(=O)NNC(=O)COc3cccc(C)c3)n2C)cc1	n	n	45	n	n	n	n	n	n
COCCN(Cc1ccccc1)C(=O)c1cccc(S(=O)(=O)N2CCN(c3ccccc3)CC2)c1	n	n	n	n	n	n	x	x	x
O=C(/C=C/c1ccc(Cl)cc1)N1CCN(c2ccccn2)CC1	n	n	93	n	n	n	80	n	n
COc1ccc(NC(=O)N2CCC(C(=O)c3ccc(F)cc3)CC2)cc1	n	n	53.1	n	n	n	n	n	n
COc1ccc(/C=N/NC(=O)CCc2n[nH]c(=O)[nH]c2=O)cc1O	n	n	n	n	n	n	x	x	x
Cc1cc2c(cc1C)-c1c(ssc1=Nc1ccc(S(N)(=O)=O)cc1)C(C)(C)N2	n	n	53.1	n	n	n	58.5	n	n
CC1(C)Cc2c(c(=S)nc(-c3ccccc3)n2CCOCCO)CO1	n	n	n	n	n	n	x	x	x
COc1ccc(N2CC(C(=O)Nc3ccc(S(=O)(=O)N4CCCCC4)cc3)CC2=O)cc1 (configuration not stated)	n	n	75.1	n	n	n	56.5	n	n
CCOC(=O)C1CCN(S(=O)(=O)c2ccc(Cl)cc2OC)CC1	n	n	n	n	n	n	x	x	x
CCC(C)(C)C1CCC2(CC1)NC(=O)N(CC(=O)Nc1nc(-c3ccc(C)cc3)cs1)C2=O (configuration not stated)	n	n	42.9	n	n	n	n	n	n
Cc1ccccc1NC(=O)c1cn(-c2ccccc2)nc1-c1ccccc1	n	n	n	n	n	n	x	x	x
N#Cc1c(NC(=O)c2ccc(-c3ccccc3[N+](=O)[O-])o2)sc2c1CCCC2	n	n	n	n	n	n	x	x	x
CN(C)CCCN(C(=O)CCc1ccccc1)c1nc2c(F)cccc2s1	n	n	n	n	n	n	x	x	x
COc1ccc(C(=O)NC(=S)Nc2cc3oc4ccccc4c3cc2OC)cc1	n	n	48	n	n	n	n	n	n
CCOc1cc(/C=N/NC(=O)c2cccs2)cc([N+](=O)[O-])c1O	n	n	n	n	n	n	x	x	x
